Results published in ChEMBL document CHEMBL1124112, “Indoline analogues of idazoxan: potent alpha 2-antagonists and alpha 1-agonists” (J Med Chem, 1988).

Key:
[1] = biological target: T1, Adrenergic receptor alpha-1 (Rattus norvegicus, UniProt P15823+P23944+P43140); assay: Inhibition of saturable binding of [3H]prazosin to alpha-1 adrenergic receptor in rat cerebral cortical membranes.; format: cell membranes, Membrane
T1 sequence (P15823 whole entry): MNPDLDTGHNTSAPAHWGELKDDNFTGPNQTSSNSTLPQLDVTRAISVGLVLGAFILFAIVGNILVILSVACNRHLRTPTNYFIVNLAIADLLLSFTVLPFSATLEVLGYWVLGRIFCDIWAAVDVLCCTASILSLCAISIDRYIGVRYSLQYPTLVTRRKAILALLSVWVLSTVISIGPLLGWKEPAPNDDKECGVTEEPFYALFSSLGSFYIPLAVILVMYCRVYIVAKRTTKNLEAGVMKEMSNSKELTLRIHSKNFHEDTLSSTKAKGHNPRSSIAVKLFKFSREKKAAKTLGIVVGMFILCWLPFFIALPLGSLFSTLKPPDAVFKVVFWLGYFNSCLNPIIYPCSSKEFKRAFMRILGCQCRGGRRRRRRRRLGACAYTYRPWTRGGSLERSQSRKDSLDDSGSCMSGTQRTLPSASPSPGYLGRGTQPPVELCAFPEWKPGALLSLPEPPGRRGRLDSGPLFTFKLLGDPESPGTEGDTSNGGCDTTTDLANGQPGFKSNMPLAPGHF
T1 sequence (P23944 whole entry): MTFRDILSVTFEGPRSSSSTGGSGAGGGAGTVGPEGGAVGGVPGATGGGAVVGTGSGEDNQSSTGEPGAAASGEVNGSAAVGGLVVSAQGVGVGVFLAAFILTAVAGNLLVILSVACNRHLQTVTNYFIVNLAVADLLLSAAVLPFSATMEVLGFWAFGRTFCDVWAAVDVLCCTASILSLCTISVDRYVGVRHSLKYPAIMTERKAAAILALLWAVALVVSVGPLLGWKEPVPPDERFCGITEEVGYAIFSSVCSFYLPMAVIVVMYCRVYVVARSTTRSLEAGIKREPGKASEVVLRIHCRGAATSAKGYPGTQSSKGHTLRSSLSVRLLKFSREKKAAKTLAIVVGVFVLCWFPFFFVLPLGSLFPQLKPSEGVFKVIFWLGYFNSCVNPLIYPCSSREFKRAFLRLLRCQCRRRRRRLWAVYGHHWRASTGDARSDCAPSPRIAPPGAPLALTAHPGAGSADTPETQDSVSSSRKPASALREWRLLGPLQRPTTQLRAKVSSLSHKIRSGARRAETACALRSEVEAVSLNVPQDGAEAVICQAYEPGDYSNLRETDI
T1 sequence (P43140 whole entry): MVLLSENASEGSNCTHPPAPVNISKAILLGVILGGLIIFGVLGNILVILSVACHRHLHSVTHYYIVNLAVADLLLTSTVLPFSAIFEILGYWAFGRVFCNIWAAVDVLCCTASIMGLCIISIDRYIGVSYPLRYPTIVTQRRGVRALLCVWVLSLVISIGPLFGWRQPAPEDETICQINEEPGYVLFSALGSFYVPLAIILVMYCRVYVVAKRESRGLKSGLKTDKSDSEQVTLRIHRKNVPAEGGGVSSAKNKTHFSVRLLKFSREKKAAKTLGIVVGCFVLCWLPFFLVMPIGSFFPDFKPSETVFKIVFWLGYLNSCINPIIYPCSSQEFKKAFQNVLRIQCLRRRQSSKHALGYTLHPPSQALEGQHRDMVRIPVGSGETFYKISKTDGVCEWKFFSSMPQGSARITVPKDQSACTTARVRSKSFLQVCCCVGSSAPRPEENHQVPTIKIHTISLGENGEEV
Summary of the method: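 Rat cerebral cortical membranes were used as the α1 site source and labelled with [³H]prazosin. Compounds displaced saturable binding. Ki (nM) was defined as the concentration inhibiting saturable binding by 50%.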

Rattus norvegicus = assay: In vivo dose required to inhibit vas deferens contraction by 25% after pretreatment with prazosin in pithed rats. (prejunctional); format: functional
Summary of the method: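 Pithed rats pretreated with prazosin (1 mg/kg). Compound given iv in cumulative doses. ED25 is the dose (μg/kg) inhibiting vas deferens contraction by 25%. Separate groups of rats (n = 4-6).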

Ki [1]: 17.5 nM
Structure (SMILES): c1ccc(CN2c3ccccc3CC2C2=NCCN2)cc1 (configuration not stated)
ED25 (Rattus norvegicus): 9.5 µg/kg
